Source: PubChem
An excerpt weighted towards active compounds, which were near 3.5% of everything screened.
RGS4 pot – potentiators or activators of RGS4. actives 0.92% (n = 310,000). HEK293 M3R/inducible RGS4, carbachol calcium flux Fluo4; stronger effect = lower value. B-score at 10 µM. AID 463111;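 active means B-score of the integrated calcium signal more than 4 SD below the library mean, with starting fluorescence not abnormally high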;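 further: negative B-score means reduced calcium response which marks RGS4 activation or potentiation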
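System: HEK293 FlpIn-TREx cells, stable M3R, doxycycline-inducible RGS4. Timing: overnight RGS4 induction, 30 min dye load 37 °C, 20 min compound RT. Also added: carbachol, ECmax concentration. Measured by: Fluo4 fluorescence kinetic imaging of calcium. Evaluation: integrated calcium ratio converted to B score.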
MrgX1 antagonist – antagonists of human MrgX1 receptor; Q96LB2; MRGX1-HEK293 calcium flux, Fluo-4, BAM8-22 antagonism; stronger effect = lower value; B-score at 10 µM; actives 1.3% (n = 310,000);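 active means calcium-response B-score plate-corrected more than 3 library SD below zero, starting fluorescence within 5 deviations, no agonist response on first addition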;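 further: peak minus trough fluorescence over baseline after final BAM8-22 challenge near maximal dose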
Target sequence (Q96LB2 whole entry, looked up): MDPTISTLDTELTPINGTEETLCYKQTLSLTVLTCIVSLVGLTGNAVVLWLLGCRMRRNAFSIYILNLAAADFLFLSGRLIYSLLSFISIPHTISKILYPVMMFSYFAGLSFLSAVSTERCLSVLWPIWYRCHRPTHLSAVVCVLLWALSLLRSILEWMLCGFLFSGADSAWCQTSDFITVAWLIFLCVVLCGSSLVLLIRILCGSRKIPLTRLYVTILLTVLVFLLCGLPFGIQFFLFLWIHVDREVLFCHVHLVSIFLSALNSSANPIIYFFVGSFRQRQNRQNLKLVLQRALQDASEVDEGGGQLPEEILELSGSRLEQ
MrgX1 agonist – activates human MrgX1 receptor signaling. Q96LB2. MrgX1-HEK293 cells, Fluo-4 calcium fluorescence, agonist mode; stronger effect = higher value. B-score at 10 µM. actives 0.44% (n = 310,000);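 active means calcium response B-score plate-corrected fluorescence ratio at least 3 library SD, with starting fluorescence B-score inside 5 SD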
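Material – MrgX1-expressing HEK293 cells · Input – 15,000 cells seeded per well · Dosing – compound as first of three additions · Times – overnight seeding, then 1 h dark dye loading · Measured by – kinetic Fluo-4 NW fluorescence of intracellular calcium · Read-out – B-scored fluorescence response ratio · Benchmarks – positive and negative control wells on each plate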
RGS4 block – human RGS4 inhibition. P49798. HEK293 M3R/RGS4 inducible, Fluo-4 calcium flux; stronger effect = higher value; triggered by carbachol at its EC20. B-score at 10 µM. actives 0.45% (n = 310,000). AID 463165;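 active means B-score, a plate-corrected calcium signal, over three deviations above library mean, with baseline fluorescence within five deviations of library mean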;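 further: RGS4 expression induced by doxycycline in cells with stable M3 receptor; B-score is computed from the integrated fluorescence ratio over baseline after carbachol; higher B-score means a larger calcium signal and so more RGS4 inhibition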
Target sequence (P49798 whole entry, looked up): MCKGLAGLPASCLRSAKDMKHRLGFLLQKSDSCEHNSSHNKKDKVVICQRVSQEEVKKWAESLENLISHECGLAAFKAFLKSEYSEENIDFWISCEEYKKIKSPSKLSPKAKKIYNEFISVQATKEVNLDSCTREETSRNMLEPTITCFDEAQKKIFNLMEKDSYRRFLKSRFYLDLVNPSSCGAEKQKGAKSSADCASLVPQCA
MrgX1 PAM – allosterically activates human MrgX1 receptor signaling; MrgX1-HEK293, Fluo-4 calcium flux, FDSS; stronger effect = higher value; B-score at 10 µM; AID 588675; actives 0.63% (n = 310,000);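 active means plate-corrected calcium response at least 3 library SD above typical, normal starting fluorescence, not activating the receptor alone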;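 further: compound read alongside a low EC10 to EC30 dose of BAM8-22 agonist; peak minus trough fluorescence over baseline measured at the second addition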
RGS4 block valid – validation of RGS4 inhibitors. shares compounds with RGS4 block. HEK293 M3R/RGS4, carbachol calcium Fluo-4 fluorescence; carbachol added at its EC20; 0 = buffer wells, 100 = carbachol control. calcium response, % at 10 µM. actives 65% (n = 1,700);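 active means duplicate-averaged calcium response above the buffer-only control mean plus 5 SD of those controls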;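 further: integrated fluorescence ratio F max minus min over baseline F0; higher response in RGS4-induced cells means RGS4 inhibition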
RGS4 uninduced – counter-screen for RGS4 inhibitors: effect in non-induced cells. shares compounds with RGS4 block. HEK293 M3R non-induced, carbachol calcium Fluo-4; submaximal (EC20) carbachol stimulus; buffer wells 0%, carbachol control wells 100%. activity (percent), % at 10 µM. actives 20% (n = 1,900); call rule not given here;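 further: RGS4 induction absent so cells express M3R without RGS4; higher means more calcium signal and flags a non-specific hit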
RGS4 inh ctr2 – second counter-screen for RGS4 inhibitors: non-induced cells without carbachol; calcium response (agonist-mode artifact), % at 10 µM; shares compounds with RGS4 block; actives 22% (n = 1,900); HEK293 M3R/RGS4 non-induced, Fluo-4 calcium, no carbachol; normalised: buffer wells 0%, carbachol wells 100%;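 active means duplicate-averaged calcium rise in uninduced cells above buffer wells' mean plus 5 SD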
Numbers stand for hits; – = inactive; · = no result given.

SMILES	RGS4 pot	MrgX1 antagonist	MrgX1 agonist	RGS4 block	MrgX1 PAM	RGS4 block valid	RGS4 uninduced	RGS4 inh ctr2
O=C1Nc2ccccc2/C1=C/C(=O)c1cccs1	–	–	–	7.1	–	14%	–	–
COc1cccc(NC(=O)NC2CCCCCCC2)c1	–	–	–	18	–	–	–	–
S=c1[nH]nc(-c2ccncc2)n1/N=C/c1cn(-c2ccccc2)nc1-c1ccccc1	–	–	–	7.8	–	12%	41%	–
C=CCOc1ccc(C(=O)/C=C2/C(=O)Nc3ccccc32)cc1	–	–	–	4.7	–	14%	37%	–
O=C1NN(c2ccc(F)c(Cl)c2)C(=O)/C1=C\c1cccc(OC(=O)c2cccs2)c1	–	–	26.9	17.5	–	58.0%	–	14.0%
Cc1ccc(Cn2c(-c3nonc3N)nc3ccccc32)cc1	–	–	–	–	–	·	·	·
Cc1ccc(-c2cc(-c3ccc4c(c3)OCO4)c(C#N)c(N)n2)o1	–	–	–	8.8	–	–	–	–
O=C1Nc2ccccc2/C1=C/c1ccc([N+](=O)[O-])cc1	–	–	–	8.12	–	–	30.0%	–
C=CCNC(=S)NNc1nc2c(c(=O)[nH]1)C1(CCCC1)Cc1ccccc1-2	–	–	–	9.8	–	22%	–	–
CC(C)CN1C(=O)C(=O)N(CC(=O)c2ccc[nH]2)C1=O	–	–	–	–	–	·	·	·
CC(=O)c1ccc(N/C=C/C(=O)c2ccc(Br)cc2)cc1	–	–	–	–	–	·	·	·
Brc1ccc(Nc2nc(-c3cccnc3)cs2)cc1	–	–	–	–	–	·	·	·
O=C(CCc1ccccn1)N1CCCC(N2CCN(c3ccc(F)cc3)CC2)C1 (centres undefined)	–	·	·	–	·	·	·	·
Cn1ccnc1Sc1cc(NCCCO)c([N+](=O)[O-])c2nonc12	–	–	–	17	–	50%	–	–
CC1(C)CC2CC(C)(CN2S(=O)(=O)c2ccc(C(=O)Nc3cccc(S(=O)(=O)N4CCOCC4)c3)cc2)C1 (centres undefined)	–	–	–	–	–	·	·	·
Cc1ccc(C)c(C(=O)COC(=O)C2CCN(c3ccc(C(F)(F)F)cn3)CC2)c1	–	–	–	–	–	·	·	·
O=c1c2ccccc2nc2n1CCS2(=O)=O	–	–	–	6.19	–	26.5%	–	–
CC1=C(C(=O)c2ccccc2)C(c2cccc([N+](=O)[O-])c2)NC(=S)N1 (centres undefined)	–	–	–	10.4	–	23.0%	33.0%	–
CN(C(=O)/C=C/c1ccccc1)C1CCCCC1	–	–	–	–	–	·	·	·
Cc1cccc(NC(=S)NNC(=O)c2csc3c2CCCC3)c1	–	–	–	6.2	–	20%	54%	–
O=C1NN(c2cccc(Br)c2)C(=O)/C1=C\c1ccccc1	–	–	–	18	–	16%	32%	14%
C[C@@H]1NC(=O)c2cc([N+](=O)[O-])cc(I)c2OCC[C@@H](C(=O)NC(CC(=O)O)C(N)=O)NC(=O)[C@H](CCC(=O)O)NC1=O (some centres undefined)	·	–	–	·	–	·	·	·
CCCCOc1ccc(C2(C)NC(=O)N(C)C2=O)cc1 (centres undefined)	–	–	–	–	–	·	·	·
O=C(Nc1ccccc1C(=O)N1CCCCCC1)c1ccc(F)cc1	–	–	–	–	–	·	·	·
CCc1nc2ccccc2c(C(=O)Nc2cccc(C)c2)c1C	–	–	–	–	–	·	·	·
SMILES	RGS4 pot	MrgX1 antagonist	MrgX1 agonist	RGS4 block	MrgX1 PAM	RGS4 block valid	RGS4 uninduced	RGS4 inh ctr2
CC(=O)Nc1ccc(Nc2cc(C(C)C)nc3c(-c4ccccc4)c(C)nn23)cc1	–	–	–	7.2	–	41%	60%	–
CC(Nc1nc(-c2ccc(Cl)cc2)cs1)c1nc2cc(Cl)c(N3CCCCC3)cc2n1CCOCCO (centres undefined)	–	–	–	–	–	·	–	–
Cc1ccc(C)c(NC(=O)c2ccccc2O)c1	–	–	–	–	–	·	·	·
CC(C)OC(=O)CSc1nnc(C2CCCCC2)n1N	–	–	–	–	–	·	·	·
O=C(NCC1CCCN(C(=O)c2cc(Cl)ccc2F)C1)c1ccc(F)cc1 (centres undefined)	–	–	–	–	–	·	·	·
CC(C)(C)c1cc(C(=O)NNC(=O)Nc2cccc(Cl)c2)n(Cc2ccccc2)n1	–	–	–	–	–	·	·	·
Oc1ccc(C[C@@H]2CNC(=S)N2CCCCC2CCCCC2)cc1	–	–	–	5.34	–	18.0%	–	–
COc1ccc(OC)c(/C=C/c2[nH]c(=O)[nH]c(=O)c2[N+](=O)[O-])c1	–	·	·	10.3	·	33.5%	–	–
O=C(CSc1nc2ccccc2s1)N1c2ccccc2Sc2ccc(Cl)cc21	–	–	–	–	–	·	·	·
O=C(N/C(=C/c1cccc(Br)c1)c1nc(=S)[nH][nH]1)c1ccccc1	–	–	–	7.21	–	45.0%	–	96.5%
COc1ccc(-c2csc(NC(C)c3nc4cc(Cl)c(N5CCCCC5)cc4n3CCOCCO)n2)cc1 (centres undefined)	–	–	–	–	–	–	–	–
COc1ccc(NC(=O)C2(c3ccccc3)CCCC2)cc1	–	–	–	–	–	·	·	·
Cc1ccc(-c2cc(C(F)F)nc(NCc3cccnc3)n2)cc1	–	–	–	7.72	–	–	–	–
CSc1cccc(N=C2C(=O)Nc3ccccc32)c1	–	–	32.5	15.8	–	24.5%	–	7.5%
O=C1c2[nH]nc(-c3ccccc3O)c2C(c2ccccc2F)N1Cc1ccco1 (centres undefined)	–	–	–	16	–	34%	40%	–
CC(OC(=O)c1ccc(NS(=O)(=O)c2ccc3[nH]c(=O)[nH]c3c2)cc1)C(=O)Nc1ccc(Cl)cc1 (centres undefined)	–	–	–	–	–	–	–	–
COc1ccc(Cl)cc1NC(=O)CN(C)C(=O)c1cc2ccccc2cc1O	–	–	–	–	–	·	·	·
N#C/C(=C\c1cccc(O)c1)C(=O)N1CCCCC1	–	–	–	6.3	–	8.0%	–	9.0%
COc1ccc(Nc2nc(N)nc(CSc3nnc(C)s3)n2)cc1	–	–	–	–	–	–	–	–
COc1ccc([C@@H]2[C@@H]3C(=O)N(C(C)(C)C)C(=O)[C@@H]3[C@]3(Cc4ccc(Cl)cc4)C(=O)N(c4cccc(C)c4)C(=O)N23)cc1	–	–	–	–	–	·	·	·
CCOc1c(Cl)cc(CNc2ccc(S(N)(=O)=O)cc2)cc1OC	–	–	–	–	–	·	·	·
C=CCN1C(=O)c2ccc(C(=O)N3CCN(S(=O)(=O)c4ccc(C(C)C)cc4)CC3)cc2C1=O	–	–	–	–	–	·	·	·
